Reference: article PMC9774327 (ACS Omega, 2022)
Where a SMILES comes first, the peptide text is derived from it. Bridges are numbered along the chain shown (N, C = ends). Where no end group is shown, it is not given here. [ ]: non-standard residue; d: D form. S5 = C=CCCC[C@](C)(N)C(=O)O

Assays:
MCF-7 cells = assay: Confocal microscope observation of intracellular localization; type: cell-based; details: peptide 1 μM with LysoTracker 70 nM for 2 h, Figure S8
Method in brief: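 MCF-7 cells grown in RPMI-1640 with 10% heat-inactivated FBS and 1% penicillin/streptomycin, then plated on glass-bottom dishes. They were co-incubated 2 h with peptide and LysoTracker, then stained with Hoechst33342 for 5 min and washed with PBS before confocal imaging.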

[1] = molecular target: T1, VDR-mediated transcription in MCF-7 cells expressing the VDR (Homo sapiens, UniProt P11473); assay: Dual-luciferase reporter gene assay of VDR-mediated transcription; type: cell-based; details: 3 μM peptide, 30 nM calcitriol defined as 100%, 16 h incubation
T1 sequence (P11473 1-427): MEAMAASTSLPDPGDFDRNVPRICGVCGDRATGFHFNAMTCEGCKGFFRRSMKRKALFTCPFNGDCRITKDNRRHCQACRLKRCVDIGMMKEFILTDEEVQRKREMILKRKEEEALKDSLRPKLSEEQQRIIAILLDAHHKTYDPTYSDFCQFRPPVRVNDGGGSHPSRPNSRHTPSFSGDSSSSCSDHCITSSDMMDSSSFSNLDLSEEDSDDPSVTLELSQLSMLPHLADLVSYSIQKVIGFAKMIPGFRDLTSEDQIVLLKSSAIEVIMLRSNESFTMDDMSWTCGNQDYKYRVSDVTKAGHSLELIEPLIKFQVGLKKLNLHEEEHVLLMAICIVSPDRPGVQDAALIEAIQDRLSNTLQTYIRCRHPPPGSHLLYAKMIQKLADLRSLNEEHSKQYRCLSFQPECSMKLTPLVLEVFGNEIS
Method in brief: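 MCF-7 cells (RPMI-1640, 10% heat-inactivated FBS, 1% penicillin/streptomycin) seeded at 4×10^4 cells/well and cultured 24 h. Cells were co-transfected by lipofection with a VDRE-firefly luciferase reporter and SV40-Renilla luciferase control. After 8 h, test compound was added with 1α,25(OH)₂D₃ (30 nM) for 16 h. Dual-luciferase activity was read in lysates, with 30 nM calcitriol activation set as 100%.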

HL-60 cells = assay: NBT reduction assay of VDR-mediated cell differentiation; type: cell-based; details: 1 μM peptide with 30 nM VD3, 48 h, NBT-positive cells counted
Method in brief: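 HL-60 cells in RPMI-1640 with 10% heat-inactivated FBS were treated 48 h with VD₃ (30 nM) with or without peptide. Cells were then stained with 1 mg/mL NBT plus 320 nM PMA for 30 min at 37 °C. NBT-positive cells were counted microscopically among more than 200 cells and expressed as a percentage. Data are means ± SD of three independent experiments.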

[2] = molecular target: ligand binding domain of rat VDR with a deleted loop region (Ser165–Pro211) (rat) (UniProt P13053); assay: fluorescence polarisation
Sequence of ligand binding domain of rat VDR with a deleted loop region (Ser165–Pro211) (rat) (P13053 212-423, stated change not applied): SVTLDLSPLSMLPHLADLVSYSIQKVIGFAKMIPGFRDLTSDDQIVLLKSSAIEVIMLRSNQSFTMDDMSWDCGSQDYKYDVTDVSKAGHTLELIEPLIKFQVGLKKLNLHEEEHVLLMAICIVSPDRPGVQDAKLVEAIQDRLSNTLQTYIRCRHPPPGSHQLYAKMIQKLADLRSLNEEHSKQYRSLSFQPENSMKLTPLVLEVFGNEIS

CC(C)C[C@H](NC(=O)[C@H](CC(C)C)NC(=O)[C@]1(C)CCCC=CCCC[C@](C)(NC(=O)[C@H](CC(N)=O)NC(=O)[C@H](CCC(=O)O)NC(=O)[C@@H](N)CCCCN)C(=O)N[C@@H](CC(C)C)C(=O)N[C@@H](CC(C)C)C(=O)N[C@@H](CCCNC(=N)N)C(=O)N1)C(=O)N[C@@H](CC(=O)O)C(=O)N[C@@H](CCCCN)C(=O)N[C@@H](CC(=O)O)C(=O)NCC(=O)NCC(=O)NCC(=O)N[C@@H](CCCNC(=N)N)C(=O)N[C@@H](CCCNC(=N)N)C(=O)N[C@@H](CCCNC(=N)N)C(=O)N[C@@H](CCCNC(=N)N)C(=O)N[C@@H](CCCNC(=N)N)C(=O)N[C@@H](CCCNC(=N)N)C(=O)N[C@@H](CCCNC(=N)N)C(=O)N[C@@H](CCCNC(=N)N)C(=O)N[C@@H](CCCNC(=N)N)C(N)=O [Peptide 23] (H-KEN[S5]LLR[S5]LLDKDGGGRRRRRRRRR-NH2; staple 4-8)
intracellular localization (confocal microscopy) (MCF-7 cells): localized in the endosome | % Inhibition at 3 μM of VDR-mediated transcriptional activity [1]: 44.3%

CC(C)C[C@H](NC(=O)[C@H](C)NC(=O)[C@H](CC(N)=O)NC(=O)[C@H](CCC(=O)O)NC(=O)[C@@H](N)CCCCN)C(=O)N[C@@H](CC(C)C)C(=O)N[C@@H](CCCNC(=N)N)C(=O)N[C@@]1(C)CCCC=CCCC[C@@](C)(C(=O)N[C@@H](CC(=O)O)C(=O)NCC(=O)NCC(=O)NCC(=O)N[C@@H](CCCNC(=N)N)C(=O)N[C@@H](CCCNC(=N)N)C(=O)N[C@@H](CCCNC(=N)N)C(=O)N[C@@H](CCCNC(=N)N)C(=O)N[C@@H](CCCNC(=N)N)C(=O)N[C@@H](CCCNC(=N)N)C(=O)N[C@@H](CCCNC(=N)N)C(=O)N[C@@H](CCCNC(=N)N)C(=O)N[C@@H](CCCNC(=N)N)C(N)=O)NC(=O)[C@H](CC(=O)O)NC(=O)[C@H](CC(C)C)NC(=O)[C@H](CC(C)C)NC1=O [Peptide 24]
inhibition of HL-60 cell differentiation at 1 μM (HL-60 cells): did not inhibit cell differentiation | intracellular localization (confocal microscopy) (MCF-7 cells): broadly localized over the entire cell

KENALLRYLLDKDGGGRRRRRRRRR-NH2 [Peptide 21]
inhibition of HL-60 cell differentiation at 1 μM (HL-60 cells): did not inhibit cell differentiation

SRC2-3 peptide
relative value of IC50 (to SRC2-3) [2]: 1
